From publication PMC12008863 (Journal of Translational Medicine, 2025)

Legend:
FBXW7 [1] = assay: Western blot of rat retinal tissue; assay type: in vivo, rat (Sprague–Dawley); details: decreased by STZ; intravitreal AAV9, n = 3; Fig. 8D
p-STAT4 [2] = assay: Western blot of rat retinal tissue; assay type: in vivo, rat (Sprague–Dawley); details: increased by STZ; intravitreal AAV9, n = 3; Fig. 8C
p-AKT [3] = assay: Western blot of rat retinal tissue; assay type: in vivo, rat (Sprague–Dawley); details: increased by STZ; intravitreal AAV9, n = 3; Fig. 8F
VEGFA [4] = assay: Western blot of rat retina; assay type: in vivo, rat (Sprague–Dawley); details: intravitreal AAV9, n = 3; Fig. S13C
In short: (§1)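 STZ-diabetic male Sprague–Dawley rats (6–8 weeks) were given intravitreal AAV9 (5 μL, 1 × 10^12 vg/mL) every 8 weeks, with saline controls. Retinal protein was extracted in RIPA with protease and phosphatase inhibitors, run on 10% SDS–PAGE and transferred to PVDF. Membranes were blocked in 5% skimmed milk, probed with primary then secondary antibody, and developed by ECL.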

Notch 1 [5] = assay: Western blot of rat retinal tissue; assay type: in vivo, rat (Sprague–Dawley); details: increased by STZ; intravitreal AAV9, n = 3; Fig. 8E
rno-miR-223-3p = assay: qPCR in rat retina; assay type: in vivo, rat (Sprague–Dawley); details: increased by STZ; intravitreal AAV9, n = 3; Fig. 8A
VEGFA [6] = assay: Immunohistochemistry of rat retina; assay type: in vivo, rat (Sprague–Dawley); details: intravitreal AAV9, 16 weeks, n = 3; Fig. 6E
In short: (§2)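 Male Sprague–Dawley rats, 6–8 weeks old, with STZ-induced diabetic retinopathy. Under intraperitoneal ketamine (80 μg/g) and xylazine (4 μg/g), rats received 5 μL intravitreal AAV9 (1 × 10^12 vg/mL) carrying the test sequence every 8 weeks; saline as control; n = 8 rats per group. At 16 weeks, eyes were paraffin-embedded, cut at 5 μm and immunostained. Relative positivity ratio scored; mean ± SD.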

HIF-1α [7] = assay: Immunohistochemistry of rat retina; assay type: in vivo, rat (Sprague–Dawley); details: intravitreal AAV9, 16 weeks, n = 3; Fig. 6D
In short: as §2

fibronectin = assay: Immunohistochemistry of rat retina; assay type: in vivo, rat (Sprague–Dawley); details: vs STZ and STZ + NC; intravitreal AAV9, 16 weeks, n = 3; Fig. 6B
In short: (§3)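 In the STZ-induced DR model in male SD rats, animals received intravitreal AAV9 (5 μL, 1 × 10^12 vg/mL, every 8 weeks; saline control; n = 8/group). At 16 weeks, eyeballs were paraffin-embedded and cut at 5 μm. Immunohistochemistry for fibronectin or PCNA followed, with relative positivity ratio quantified; n = 3.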

HIF-1α [8] = assay: Western blot of rat retina; assay type: in vivo, rat (Sprague–Dawley); details: intravitreal AAV9, n = 3; Fig. S13B
In short: as §1

STAT4 [9] = assay: Western blot of rat retinal tissue; assay type: in vivo, rat (Sprague–Dawley); details: increased by STZ; intravitreal AAV9, n = 3; Fig. 8C
p-mTOR [10] = assay: Western blot of rat retinal tissue; assay type: in vivo, rat (Sprague–Dawley); details: increased by STZ; intravitreal AAV9, n = 3; Fig. 8G
PCNA = assay: Immunohistochemistry of rat retina; assay type: in vivo, rat (Sprague–Dawley); details: vs STZ and STZ + NC; intravitreal AAV9, 16 weeks, n = 3; Fig. 6C
In short: as §3

p-AKT [11] = assay: Western blot in hRECs; assay type: cell-based, human; details: high glucose (increased by HG), 1 μM, n = 3; Fig. 4D, H
In short: (§4)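 hRECs (passages 5–6; 3000 cells/mL) were cultured 120 h in 5.5 mM glucose, 25 mM glucose or mannitol control medium, with 1 μM test peptide or TTR homotetramer added to high glucose. Lysis was in RIPA with protease/phosphatase inhibitors. Lysates were resolved on 10% SDS–PAGE, transferred to PVDF, blocked in 5% milk, probed and developed by ECL.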

hRECs [12] = details: high-glucose environment; ref [33], [34]; cited from earlier work
hnRNPA2B1 = details: ref [33], [34]; cited from earlier work
FBXW7 mRNA = assay: qPCR in hRECs; assay type: cell-based, human; details: high glucose, 1 μM, n = 5, Fig. 4C
In short: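 Total RNA came from hRECs grown 120 h in low-glucose, 25 mM high-glucose or mannitol control medium, with 1 μM test peptide or TTR homotetramer in high glucose. FBXW7 mRNA was quantified by qPCR with GAPDH as reference.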

STAT4 [13] = assay: Western blot in hRECs; assay type: cell-based, human; details: high glucose (increased by HG), 1 μM, n = 3; Fig. 4D, E
In short: as §4

FBXW7 [14] = assay: Western blot in hRECs; assay type: cell-based, human; details: high glucose (decreased by HG), 1 μM, n = 3; Fig. 4D, F
In short: as §4

hRECs [15] = assay: CCK-8 proliferation assay; assay type: cell-based, human; details: 1 μM, 5 days
In short: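 hRECs (passages 5–6; 3000 cells/mL) were grown in 25 mM glucose medium with 1 μM test peptide or TTR homotetramer, with 5.5 mM glucose and mannitol osmotic controls. Proliferation was read by CCK-8 after 5 days of culture; n = 5.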

hRECs [16] = assay: EdU DNA synthesis assay; assay type: cell-based, human; details: high glucose (25 mM), 1 μM, n = 5; Fig. 2A, B
In short: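 hRECs (passages 5–6; 3000 cells/mL) were kept in 25 mM glucose medium with 1 μM test peptide or TTR homotetramer, with low-glucose and mannitol controls. DNA synthesis was detected with an EdU labeling kit by confocal imaging, nuclei counterstained with Hoechst 33342; n = 5.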

hsa-miR-223-3p = assay: qPCR in hRECs; assay type: cell-based, human; details: high glucose, 1 μM, n = 5, Fig. 4B
In short: (§5)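 hRECs (passages 5–6) cultured 120 h in high-glucose (25 mM) medium with 1 μM test compound, alongside low-glucose and mannitol osmotic controls. Total RNA extracted and measured by qPCR: STAT4 mRNA normalised to GAPDH; hsa-miR-223-3p against a cel-miR-39-3p spike-in control. n = 5; mean ± SD; one-way ANOVA with LSD test.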

p-mTOR [17] = assay: Western blot in hRECs; assay type: cell-based, human; details: high glucose (increased by HG), 1 μM, n = 3; Fig. 4D, I
In short: as §4

hRECs [18] = assay: Wound healing assay; assay type: cell-based, human; details: high glucose, 1 μM, 24 h, n = 5; Fig. 3B, C
In short: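 Wound-healing kit assay on hRECs (passages 5–6) in high-glucose (25 mM) phenol red-free DMEM containing 1 μM test compound. Low glucose (5.5 mM) and mannitol (20 mM) osmotic controls included. Closure followed over 24 h; n = 5; mean ± SD, one-way ANOVA with LSD post hoc test.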

p-STAT4 [19] = assay: Western blot in hRECs; assay type: cell-based, human; details: high glucose (increased by HG), 1 μM, n = 3; Fig. 4D, E
In short: as §4

hRECs [20] = assay: Tube formation assay; assay type: cell-based, human; details: high glucose, 1 μM, basement membrane matrix, 4 h, n = 5; Fig. 3D, E
In short: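 hRECs (passages 5–6) in 25 mM glucose medium with 1 μM test peptide or TTR homotetramer, plus low-glucose and mannitol osmotic controls, were plated on basement membrane matrix. Tube formation was then assessed.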

STAT4 mRNA = assay: qPCR in hRECs; assay type: cell-based, human; details: high glucose, 1 μM, n = 5, Fig. 4A
In short: as §5

hRECs [21] = assay: Apoptosis; assay type: cell-based, human; details: Annexin V flow cytometry; hyperglycemia; Fig. S7
In short: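 hRECs (passages 5–6) were seeded at 3000 cells/mL and grown 120 h in low-glucose (5.5 mM), high-glucose (25 mM) or low-glucose + 20 mM mannitol (osmotic control) medium. TTR homotetramer (1 μM) or test peptide (1 μM) was added to the high-glucose medium. Apoptosis was measured by FITC Annexin V staining and flow cytometry.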

VEGFA [22] = assay: Western blot in hRECs; assay type: cell-based, human; details: high glucose (enhanced by HG), n = 3; Fig. S8A, C
Notch 1 [23] = assay: Western blot in hRECs; assay type: cell-based, human; details: high glucose (increased by HG), 1 μM, n = 3; Fig. 4D, G
In short: as §4

[24] = Kidney and liver pathological indexes; assay type: in vivo, rat (Sprague–Dawley); details: serum, STZ rats (raised vs normal), intravitreal AAV9
In short: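 STZ-diabetic male SD rats were given intravitreal AAV9 every 8 weeks (5 μL, 1 × 10^12 vg/mL) or saline. Serum ALT, AST and ALP activities and BUN and creatinine concentrations were measured on an automatic biochemical analyzer.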

hRECs [25] = assay: Cell entry and localization in hRECs; assay type: cell-based, human; details: 1 μM, 2 h incubation, HG medium, 37 °C; confocal microscopy; Fig. 1D
In short: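 Passage-6 hRECs spent 24 h in high-glucose medium at 37 °C, then 2 h with 1 μM test peptide, TTR homotetramer or scrambled peptide. Cells were PBS-washed, fixed (4% PFA, 20 min), permeabilized (0.1% Triton X-100) and stained overnight at 4 °C with anti-hnRNPA2B1, anti-TTR or anti-His-tag. Alexa Fluor 488/594 secondaries and Hoechst 33342 were used; imaging was confocal.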

TTR overexpression: Rat TTR (GenBank: AAH86946.1) cloned into the pAAV-MCS vector and packaged in AAV9, intravitreal
FBXW7 protein level (FBXW7 [1]): significantly reversed | p-STAT4 protein level (p-STAT4 [2]): significantly reversed | p-AKT protein level (p-AKT [3]): significantly reversed | VEGFA level (western blot) (VEGFA [4]): neither THIP-4 administration nor elevated TTR expression affected the levels | Notch 1 protein level (Notch 1 [5]): significantly reversed | rno-miR-223-3p expression (rno-miR-223-3p): reversed | VEGFA level (IHC) (VEGFA [6]): neither THIP-4 administration nor TTR overexpression affected the levels | HIF-1α level (IHC) (HIF-1α [7]): neither THIP-4 administration nor TTR overexpression affected the levels | fibronectin positivity ratio (fibronectin): lower | HIF-1α level (western blot) (HIF-1α [8]): neither THIP-4 administration nor elevated TTR expression affected the levels | STAT4 protein level (STAT4 [9]): significantly reversed | p-mTOR protein level (p-mTOR [10]): significantly reversed | PCNA positivity ratio (PCNA): lower

transthyretin [TTR]
p-AKT protein level (p-AKT [11]): significantly reversed | neovascularization of hRECs (hRECs [12]): inhibits the neovascularization of hRECs in a high-glucose environment | level of hnRNPA2B1 (hnRNPA2B1): could not affect the level of hnRNPA2B1 | FBXW7 expression level (FBXW7 mRNA): this trend was reversed | STAT4 protein level (STAT4 [13]): significantly reversed | FBXW7 protein level (FBXW7 [14]): significantly reversed | proliferation (CCK-8), high glucose (hRECs [15]; high glucose (25 mM), n = 5, Fig. 2C): significantly abrogated | proliferation (CCK-8), low glucose (hRECs [15]; low glucose (5.5 mM), Fig. S6): neither TTR nor the THIPs inhibited hREC proliferation | DNA synthesis (EdU) (hRECs [16]): significantly reversed this trend | hsa-miR-223-3p expression level (hsa-miR-223-3p): reversed in the presence of TTR or the THIPs | p-mTOR protein level (p-mTOR [17]): significantly reversed | wound healing (hRECs [18]): significantly inhibited the accelerated hREC healing | p-STAT4 protein level (p-STAT4 [19]): significantly reversed | tube length (tube formation) (hRECs [20]): reversed by TTR and the THIPs | STAT4 expression level (STAT4 mRNA): reversed in the presence of TTR or the THIPs | apoptosis (hRECs [21]): not significantly influenced | VEGFA level (VEGFA [22]): neither the THIPs nor TTR could reverse this effect | Notch 1 protein level (Notch 1 [23]): significantly reversed | ALT activity ([24]; Fig. S12D): could not be affected by TTR or THIP-4 | AST activity ([24]; Fig. S12E): could not be affected by TTR or THIP-4 | ALP activity ([24]; Fig. S12F): could not be affected by TTR or THIP-4 | cellular localization (hRECs [25]): mainly accumulated in the nucleus and their signals overlapped with that of hnRNPA2B1
